PubChem BioAssay
Calls of active or inactive are those of the source.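 Rule for the calls, unless noted: active = viability loss from added drug above about 55%, and viability with drug at most 40%, in both replicates (limit read from the data, passing the limit was not always enough); inconclusive = both conditions met in only one replicate; inactive = neither replicate meets both conditions.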

Legend:
[1] = Her2 expression decrease, cell viability multiplex – SKBR3 breast tumor cells, AlphaScreen, ATP viability, primary screen (AID 461;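 active = Her2 level under about 52% in both replicate screens, with viability over 70% of control, limit read from the data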;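 for Her2 level: lower value means less Her2 protein in the cells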;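 for viability: percent of carrier control wells set as 100% viability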); details: SKBR3 Her2 protein level, 18-24 h, measured here: SKBR3 viability, ATP luminescence, at 10 µM
[2] = target: Receptor tyrosine-protein kinase erbB-2 (Homo sapiens) (UniProt P04626); assay: as above; details: 18-24 h, at 10 µM, stronger effect = lower value
Chain of Receptor tyrosine-protein kinase erbB-2 (Homo sapiens) (P04626 whole entry, looked up): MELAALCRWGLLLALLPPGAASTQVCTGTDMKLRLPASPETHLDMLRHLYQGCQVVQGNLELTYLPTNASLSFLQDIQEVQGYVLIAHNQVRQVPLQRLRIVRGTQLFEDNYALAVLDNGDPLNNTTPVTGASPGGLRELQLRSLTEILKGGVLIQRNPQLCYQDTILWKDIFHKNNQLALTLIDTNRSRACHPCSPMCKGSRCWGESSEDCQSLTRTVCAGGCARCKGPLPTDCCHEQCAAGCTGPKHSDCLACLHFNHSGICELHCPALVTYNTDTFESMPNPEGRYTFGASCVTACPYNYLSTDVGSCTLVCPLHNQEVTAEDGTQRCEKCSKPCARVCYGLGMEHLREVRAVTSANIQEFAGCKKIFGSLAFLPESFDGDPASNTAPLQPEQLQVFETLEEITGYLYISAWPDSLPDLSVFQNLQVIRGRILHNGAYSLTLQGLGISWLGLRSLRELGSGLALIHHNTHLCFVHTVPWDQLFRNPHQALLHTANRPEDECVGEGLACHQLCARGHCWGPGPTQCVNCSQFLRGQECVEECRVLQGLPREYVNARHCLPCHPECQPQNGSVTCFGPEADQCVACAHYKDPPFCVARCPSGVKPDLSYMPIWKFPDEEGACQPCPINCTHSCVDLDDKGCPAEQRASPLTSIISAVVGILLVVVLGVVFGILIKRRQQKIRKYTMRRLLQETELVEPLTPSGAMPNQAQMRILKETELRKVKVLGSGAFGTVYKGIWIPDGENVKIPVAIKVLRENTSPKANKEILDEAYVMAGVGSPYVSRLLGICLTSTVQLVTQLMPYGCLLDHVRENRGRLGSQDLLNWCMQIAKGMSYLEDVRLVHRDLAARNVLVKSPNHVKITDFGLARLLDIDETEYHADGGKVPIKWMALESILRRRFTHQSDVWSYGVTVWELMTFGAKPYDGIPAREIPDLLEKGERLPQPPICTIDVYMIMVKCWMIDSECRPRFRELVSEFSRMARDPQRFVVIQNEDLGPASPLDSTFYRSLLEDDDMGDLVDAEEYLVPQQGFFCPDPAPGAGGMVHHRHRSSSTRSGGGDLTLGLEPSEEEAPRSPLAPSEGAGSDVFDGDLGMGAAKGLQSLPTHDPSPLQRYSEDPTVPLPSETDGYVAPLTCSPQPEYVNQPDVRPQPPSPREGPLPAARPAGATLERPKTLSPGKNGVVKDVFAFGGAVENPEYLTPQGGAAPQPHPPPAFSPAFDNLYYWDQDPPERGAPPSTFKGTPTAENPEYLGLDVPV

[3] = reduced viability of SK-BR-3 breast cancer cells – cell-based, 24 h, human, pilot screen (AID 572;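 active = viability at or below 10% of carrier control in both of two separate runs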;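 note: compound exposure lasted between 18 and 24 h rather than exactly 24 h; 100% = carrier-treated control wells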); details: SK-BR-3 viability, CellTiter-Glo luminescence, at 10 µM, stronger effect = lower value
[4] = HUVEC growth inhibition – cell-based, human, primary screen (AID 575;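 active = viability at or below 30% in both replicate assays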;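 note: 100% = median of untreated cell wells with 0.1% DMSO on each plate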); details: HUVEC proliferation, CellTiter-Glo luminescence, 72 h; at 10 µM; stronger effect = lower value
How it was run: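 System – primary HUVEC, no more than 12 passages · Medium – Low-serum (2% FBS) EBM, supplemented · Times – 72 h exposure, 37 °C, 5% CO2, 30 min RT equilibration · Measured by – luminescent ATP assay · Read-out – % viability relative to median vehicle-well signal on each plate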

[5] = H69AR cell proliferation blockers – human, duplicate replicates, primary screen (AID 580;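 active = viability at or under a set limit in both replicates, limit being median viability minus 3 SD, cut at about 48% in these data, passing the limit was not always enough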;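 note: 100% = mean luminescence of untreated wells and 0% = no signal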); details: H69AR lung tumor cells viability, ATP luminescence, 72 h; at 10 µM; stronger effect = lower value
[6] = MRP1 drug-resistance reversers in H69AR cells – cell-based, doxorubicin co-treatment, pilot screen (AID 601); details: CellTiter-Glo, 72 h, at 10 µM; for differential viability (reversal): stronger effect = higher value
[7] = yeast transport mutant growth inhibition pilot in 384-well plates, post-Golgi transport modulator project (AID 636; in the data active = inhibition above about 31%); details: absorbance 615 nm, about 18 h, stronger effect = higher value
[8] = growth suppression of yeast trafficking mutant, preliminary HTS, modulators of trafficking downstream of Golgi apparatus project, 1536-format plate, OD 615 nm (AID 637; in the data active = inhibition above about 30%); details: yeast transport mutant growth, absorbance 615 nm, 18 h; stronger effect = higher value
[9] = H69AR cells + 2 uM doxorubicin, measured here: viability with 2 uM doxorubicin, stronger effect = lower value
[10] = H69AR cells, compound alone cytotoxicity

Structure (SMILES)	viability [1]	Her2 level [2]	viability [3]	viability [4]	viability [5]	differential viability (reversal) ([6]; H69AR cells + 2 uM doxorubicin)	viability [6, 9]	viability [6, 10]	inhibition [7]	inhibition [8]
CC(NC(=O)CSc1n[nH]c(=O)n1C1CC1)C12CC3CC(CC(C3)C1)C2 (stereo not given)	91.5%	106% (inactive)	91.5% (inactive)	91.6% (inactive)	99.8% (inactive)	6.17% (inactive)	93.6%	99.8%	-4% (inactive)	-5.41% (inactive)
O=C1CS/C(=N\C(=O)N2c3ccccc3Sc3ccccc32)N1	102%	98.5% (inactive)	102% (inactive)	94% (inactive)	105% (inactive)	14.4% (inactive)	90.2%	105%	-7.07% (inactive)	1.29% (inactive)
CC(=O)N(CCN(C(C)=O)c1ccccc1)c1ccccc1	105%	93% (inactive)	105% (inactive)	88.8% (inactive)	91.7% (inactive)	11.7% (inactive)	80%	91.7%	-1.95% (inactive)	-1.64% (inactive)
CCCC(=O)Nc1nnc(Sc2ccc(N(C)C)cc2)s1	100%	90% (inactive)	100% (inactive)	80.3% (inactive)	101% (inactive)	15.3% (inactive)	85.4%	101%	-5.2% (inactive)	-8.73% (inactive)
CCC(=O)N1Cc2ccccc2-c2ccccc2C1=O	102%	91% (inactive)	102% (inactive)	80.1% (inactive)	90% (inactive)	4.75% (inactive)	85.2%	90%	-5.06% (inactive)	4.76% (inactive)
COc1cccc(CNc2cccc3cccnc23)c1O	102%	82.5% (inactive)	102% (inactive)	73.5% (inactive)	78.4% (inactive)	-14.6% (inactive)	93%	78.4%	-3.16% (inactive)	-1.97% (inactive)
CC(=O)c1cc2c(=O)c3cc(C)ccc3oc2nc1C	102%	72.5% (inactive)	102% (inactive)	68.4% (inactive)	72.5% (inactive)	-7.35% (inactive)	79.9%	72.5%	-2.89% (inactive)	-1.43% (inactive)
CC1(C)Cc2c(sc3c2C2=NCCN2C=N3)CO1	111%	104% (inactive)	111% (inactive)	91.5% (inactive)	90.9% (inactive)	1.75% (inactive)	89.2%	90.9%	-3.82% (inactive)	-4.55% (inactive)
COc1cc(NC(=O)Cc2nn(C)c(=O)c3ccccc23)cc(OC)c1	87.5%	91.5% (inactive)	87.5% (inactive)	73% (inactive)	84.3% (inactive)	-2.83% (inactive)	87.1%	84.3%	-2.24% (inactive)	-2.9% (inactive)
CCC(NC(=O)Nc1cc(OC)c(OC)c(OC)c1)(C(F)(F)F)C(F)(F)F	112%	83.5% (inactive)	112% (inactive)	105% (inactive)	93% (inactive)	-7.81% (inactive)	101%	93%	-4.47% (inactive)	11% (inactive)
Oc1c(Cl)cc(Cl)cc1CNc1ccc(Br)cn1	100%	88% (inactive)	100% (inactive)	74.8% (inactive)	93.2% (inactive)	-3.58% (inactive)	96.8%	93.2%	1.58% (inactive)	13.4% (inactive)
COc1ccccc1N1CC(C(=O)Nc2cccc(C(=O)O)c2)CC1=O (stereo not given)	98%	103% (inactive)	98% (inactive)	95.4% (inactive)	94.1% (inactive)	-5.46% (inactive)	99.6%	94.1%	3.07% (inactive)	-7.58% (inactive)
O=C1NC(c2ccccc2)(C(F)(F)F)SC2=CCCCCN12 (stereo not given)	90.5%	106% (inactive)	90.5% (inactive)	86.2% (inactive)	94.3% (inactive)	2.37% (inactive)	92%	94.3%	-3.29% (inactive)	-3.33% (inactive)
COc1ccc(-c2cc(C(F)F)n3ncc(C(=O)NCC4CCCO4)c3n2)cc1 (stereo not given)	92%	89% (inactive)	92% (inactive)	82.7% (inactive)	73.6% (inactive)	-3.58% (inactive)	77.2%	73.6%	-0.79% (inactive)	4.35% (inactive)
COC(=O)c1cccc(Oc2nc3c(c(=O)n(C)c(=O)n3C)n2C(C)C)c1	80.5%	84% (inactive)	80.5% (inactive)	79.6% (inactive)	79.6% (inactive)	-20.9% (inactive)	101%	79.6%	-2.93% (inactive)	2% (inactive)
COc1cccc2cc(C(=O)C3=C(O)C(=O)N(CCCN4CCOCC4)C3c3ccncc3)oc12 (stereo not given)	98%	142% (inactive)	98% (inactive)	110% (inactive)	96.8% (inactive)	-2.74% (inactive)	99.6%	96.8%	-5.19% (inactive)	-5.5% (inactive)

Structure (SMILES)	viability [1]	Her2 level [2]	viability [3]	viability [4]	viability [5]	differential viability (reversal) ([6]; H69AR cells + 2 uM doxorubicin)	viability [6, 9]	viability [6, 10]	inhibition [7]	inhibition [8]
CC(C)(C)c1cc(C(=O)O)nn1-c1ccccc1	112%	92% (inactive)	112% (inactive)	98.1% (inactive)	92.2% (inactive)	5.08% (inactive)	87.1%	92.2%	-4.47% (inactive)	-2.54% (inactive)
COc1ccc(OC(C)C(=O)N2CC(C)OC(C)C2)cc1 (stereo not given)	100%	102% (inactive)	100% (inactive)	97.3% (inactive)	100% (inactive)	-1.02% (inactive)	101%	100%	-5% (inactive)	0.16% (inactive)
OC(CN1CCN(c2ccccn2)CC1)Cn1c2ccccc2c2ccccc21 (stereo not given)	100%	114% (inactive)	100% (inactive)	67.2% (inactive)	82.1% (inactive)	-10.4% (inactive)	92.4%	82.1%	-0.65% (inactive)	6.5% (inactive)
COC(=O)CCN1CCC(C(N)=O)CC1	100%	113% (inactive)	100% (inactive)	102% (inactive)	100% (inactive)	15% (inactive)	85.1%	100%	-6.8% (inactive)	2.46% (inactive)
Cc1ccc(N(CC(=O)NCC2CCCO2)S(C)(=O)=O)cc1Cl (stereo not given)	106%	82.5% (inactive)	106% (inactive)	99.1% (inactive)	89.2% (inactive)	-3.35% (inactive)	92.6%	89.2%	1.41% (inactive)	-3% (inactive)
COCCN(CC(=O)NCc1ccccc1)C(=O)CCC(=O)Nc1ccccn1	112%	90.5% (inactive)	112% (inactive)	103% (inactive)	92.9% (inactive)	1.44% (inactive)	91.5%	92.9%	-4.8% (inactive)	1.94% (inactive)
CC(=O)Nc1ccccc1-c1nc2ccc(C(=O)N3CCN(c4ccccc4)CC3)cc2[nH]c1=O	99.5%	88% (inactive)	99.5% (inactive)	86.2% (inactive)	93.4% (inactive)	-1.66% (inactive)	95%	93.4%	-1.33% (inactive)	1.15% (inactive)
Cc1cc(C(=O)OCC(=O)N2c3ccccc3CC2C)c(C)o1 (stereo not given)	90.5%	86.5% (inactive)	90.5% (inactive)	101% (inactive)	100% (inactive)	9.63% (inactive)	90.8%	100%	-4.05% (inactive)	-4.75% (inactive)
Cn1c2ccccc2c2ncn(CCCN3CCOCC3)c(=O)c21	89%	93% (inactive)	89% (inactive)	101% (inactive)	94.6% (inactive)	1.77% (inactive)	92.9%	94.6%	-7.6% (inactive)	-7.94% (inactive)
O=C(Nc1ccc(F)cc1)c1cccc2c1C(=O)N(Cc1ccccn1)C2	95.5%	90% (inactive)	95.5% (inactive)	87.5% (inactive)	96% (inactive)	16.1% (inactive)	79.9%	96%	-0.92% (inactive)	-3.06% (inactive)
O=C(O)Cn1cc2c(n1)CCCC2	96%	98% (inactive)	96% (inactive)	93.9% (inactive)	98% (inactive)	3.98% (inactive)	94%	98%	-2% (inactive)	5.41% (inactive)
CC12CN3CC(C)(CN(C1)C3c1cc(Br)ccc1O)C2=O (stereo not given)	95.5%	124% (inactive)	95.5% (inactive)	87% (inactive)	100% (inactive)	1.15% (inactive)	98.9%	100%	-0.65% (inactive)	-3.83% (inactive)
O=S(=O)(NCCSc1ccccc1)c1cccs1	95%	86% (inactive)	95% (inactive)	102% (inactive)	86.4% (inactive)	11.9% (inactive)	74.6%	86.4%	-6.49% (inactive)	-5.5% (inactive)
CCNS(=O)(=O)c1ccc(S(=O)(=O)N(Cc2ccccn2)C2CCCCC2)cc1	102%	87% (inactive)	102% (inactive)	109% (inactive)	88.9% (inactive)	13.6% (inactive)	75.3%	88.9%	-8.92% (inactive)	-5.17% (inactive)
CC(=O)Nc1c(-c2ccc(F)cc2)nc2ccccn12	94.5%	107% (inactive)	94.5% (inactive)	114% (inactive)	87.7% (inactive)	-19.5% (inactive)	107%	87.7%	-4.67% (inactive)	1% (inactive)
